Consider 2 compounds from ChEMBL document CHEMBL1151311, “A novel antiprotozoal aminosteroid from Saracha punctata” (J Nat Prod, 1998).

Data set [1] concerns Trypanosoma cruzi. Description: Trypanocidal activity against Trypanosoma cruzi Tulahuen epimastigotes at 2.5 ug/ml after 48 hrs relative to control. As to conditions: Tuluhuen. It is filed as functional. The method, boiled down:
(§1)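 T. cruzi epimastigotes in LIT medium with 10% FCS at 28 °C (inoculum 10^6 cells/mL) were exposed to compound (final DMSO <0.5%) for 48 h. Parasites were counted in a hemocytometer and compared with extract-free controls, in triplicate.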

Data set [2] has as its system Plasmodium falciparum. Description: Antimalarial activity against chloroquine-resistant Plasmodium falciparum Indo after 24 hrs. It is filed as functional, organism-based. The method, boiled down: (§2)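 P. falciparum strains 2087 and INDO kept in human erythrocytes. Samples were dissolved with DMSO (≤0.1% in dilutions) in RPMI 1640 and tested in triplicate with O+ red cells at 5% hematocrit and 1% parasitemia. Plates were incubated 24 h at 37 °C by candle-jar, then 48 h more with daily medium change. Parasitemia was counted by day-3 smear; IC50 came from linear regression of % inhibition versus control.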

The nature of data set [3]: Selectivity index, ratio of IC50 for KB cells to IC50 for chloroquine -sensitive Plasmodium falciparum 2087. Format: toxicity, cell-based. Conditions: human, read-out: Ratio IC50.
Data set [4] deals with Plasmodium berghei. Kind of data set: Antiplasmodial activity as reduced parasitaemia in Plasmodium berghei NK65 infected mice (Mus musculus) at 8 mg/kg/day for 4 days. Format: functional. Also on record: scale not given: the % may be the effect or the level left. The method, boiled down: (§3)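 Four-day suppressive test adapted from Peters: mice were inoculated with P. berghei NK 65 on day 1 and treated daily for four consecutive days. A blood smear was taken on day 5, and parasitemia was compared with infected untreated controls.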

Data set [5] deals with Leishmania chagasi. Kind of data set: Antileishmanial activity against Leishmania donovani chagasi PP75 at 5 ug/ml. It is filed as functional.
The subject of data set [6] is Plasmodium falciparum. Description: Antimalarial activity against chloroquine-sensitive Plasmodium falciparum 2087 after 24 hrs. It is filed as functional, organism-based. The method, boiled down: as §2
Data set [7] relates to Leishmania braziliensis. Kind of data set: Antileishmanial activity against Leishmania braziliensis MHOM/BR/75/M2903 promastigotes at 5 ug/ml after 72 hrs relative to control. Format: functional. As to conditions: MHOM/BR/75/M2903, 72 h. The procedure, abridged: (§4)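 Promastigotes, 50 000 per well, were exposed to compound in liquid medium (final DMSO <0.1%) at 27 °C for 72 h. Growth was judged by inverted-phase microscopy of a culture drop against extract-free controls. Assays were run in triplicate.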

Data set [8] concerns Leishmania braziliensis. Kind of data set: Antileishmanial activity against Leishmania braziliensis MHOM/BR/75/M2903 promastigotes at 20 ug/ml after 72 hrs relative to control. Format: functional. As to conditions: MHOM/BR/75/M2903, 72 h. The procedure, abridged: as §4
For data set [9], the system named is Mus musculus. Description: Toxicity in Plasmodium berghei NK65 infected mice (Mus musculus) at 16 mg/kg administered daily for 4 days. Format: organism-based. Also noted: dose 16 mg/kg. As to conditions: in vivo, 96 h. The procedure, abridged:
(§5)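 Mice infected with P. berghei NK 65 on day 1 were dosed daily for four consecutive days in the four-day suppressive test. Lethality was recorded on day 4.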

For data set [10], the system named is Leishmania amazonensis. Description: Antileishmanial activity against Leishmania amazonensis MHOM/GF/84/CAY H-142 promastigotes at 2.5 ug/ml after 72 hrs relative to control.
A short description of data set [11]: Selectivity index, ratio of IC50 for KB cells to IC50 for chloroquine-resistant Plasmodium falciparum INDO. Format: toxicity, cell-based. As to conditions: human, read-out: Ratio IC50.
Data set [12] deals with Leishmania amazonensis. Kind of data set: Antileishmanial activity against Leishmania amazonensis MHOM/GF/84/CAY H-142 promastigotes at 10 ug/ml after 72 hrs relative to control.
Data set [13] can be described thus: Cytotoxicity against BALB/c mouse peritoneal macrophages assessed as survival at 5 ug/ml. It is filed as cell-based, Macrophage. As to conditions: read-out: Activity.
Data set [14] relates to Leishmania braziliensis. Description: Antileishmanial activity against Leishmania braziliensis MHOM/BR/75/M2903 promastigotes at 2.5 ug/ml after 72 hrs relative to control. Format: functional. As to conditions: MHOM/BR/75/M2903, 72 h. The method, boiled down:
as §4

The test system of data set [15] is Plasmodium berghei. Description: Antiplasmodial activity as reduced parasitaemia in Plasmodium berghei NK65 infected mice (Mus musculus) at 16 mg/kg/day for 4 days. Also on record: scale not given: the % may be the effect or the level left. It is filed as functional. The procedure, abridged:
as §3

Data set [16] concerns KB. Kind of data set: Cytotoxicity against human KB cells. It is filed as cell-based.
Data set [17] relates to Leishmania chagasi. Kind of data set: Antileishmanial activity against Leishmania donovani chagasi PP75 at 2.5 ug/ml. Format: functional.
Data set [18] can be described thus: Cytotoxicity against BALB/c mouse peritoneal macrophages assessed as survival at 20 ug/ml. As to conditions: read-out: Activity. Format: cell-based, Macrophage.
Data set [19] has as its system Plasmodium berghei. Description: Antiplasmodial activity as reduced parasitaemia in Plasmodium berghei NK65 infected mice (Mus musculus) at 32 mg/kg/day for 4 days. It is filed as functional. Also on record: scale not given: the % may be the effect or the level left. The method, boiled down: as §3
In data set [20] the test system is Trypanosoma cruzi. Kind of data set: Trypanocidal activity against Trypanosoma cruzi Tulahuen epimastigotes at 5 ug/ml after 48 hrs relative to control. Conditions: Tuluhuen. It is filed as functional. The procedure, abridged:
as §1

Data set [21] concerns Trypanosoma cruzi. Kind of data set: Trypanocidal activity against Trypanosoma cruzi Tulahuen epimastigotes at 20 ug/ml after 48 hrs relative to control. Format: functional. Conditions: Tuluhuen. The method, boiled down: as §1
The test system of data set [22] is Leishmania amazonensis. Kind of data set: Antileishmanial activity against Leishmania amazonensis MHOM/GF/84/CAY H-142 promastigotes at 5 ug/ml after 72 hrs relative to control.
The test system of data set [23] is Leishmania chagasi. Kind of data set: Antileishmanial activity against Leishmania donovani chagasi PP75 at 10 ug/ml. It is filed as functional.
Data set [24] has as its system Leishmania amazonensis. Description: Antileishmanial activity against Leishmania amazonensis MHOM/GF/84/CAY H-142 promastigotes at 20 ug/ml after 72 hrs relative to control.
The test system of data set [25] is Mus musculus. Kind of data set: Toxicity in Plasmodium berghei NK65 infected mice (Mus musculus) at 8 mg/kg administered daily for 4 days. Format: organism-based. Also noted: dose 8 mg/kg. As to conditions: in vivo, 96 h. The procedure, abridged: as §5
Data set [26] concerns Trypanosoma cruzi. Description: Trypanocidal activity against Trypanosoma cruzi Tulahuen epimastigotes at 10 ug/ml after 48 hrs relative to control. Conditions: Tuluhuen. Format: functional. The method, boiled down:
as §1

A short description of data set [27]: Cytotoxicity against BALB/c mouse peritoneal macrophages assessed as survival at 10 ug/ml. It is filed as cell-based, Macrophage. Conditions: read-out: Activity.
For data set [28], the system named is Leishmania chagasi. Description: Antileishmanial activity against Leishmania donovani chagasi PP75 at 20 ug/ml. Format: functional.
Data set [29] relates to Leishmania braziliensis. Kind of data set: Antileishmanial activity against Leishmania braziliensis MHOM/BR/75/M2903 promastigotes at 10 ug/ml after 72 hrs relative to control. Format: functional. As to conditions: MHOM/BR/75/M2903, 72 h. The method, boiled down: as §4

Regarding `C[C@H]1CC[C@H]([C@@H](C)[C@H]2CC[C@H]3[C@@H]4CC=C5C[C@@H](N)CC[C@]5(C)[C@H]4CC[C@]23C)NC1`, the inhibition at 2.5 µg/mL in data set [1], in data set [10], in data set [14] and in data set [17] was 0% in each case. Besides, the IC50 (usually the concentration at which inhibition is half-maximal) in [2] stood at 176 nM; in data set [6], 25 nM; in [16], 50000 nM. The selectivity ratio came to 2000 in [3] and 286 in data set [11]. In addition, the Activity in [4] is reported as 16%; in data set [9], “Non-toxic”; in [15] it was 27%; in [19] it was 69%; in data set [25] it was “Non-toxic”. Also, the inhibition (commonly the relative decrease from the control value, in per cent) at 5 µg/mL came out at 50% in data set [5], 50% in [7], 0% in [20] and 50% in data set [22]. In addition, the inhibition at 20 µg/mL in data set [8], in data set [21], in [24] and in data set [28] was 100% each time. Besides, the inhibition at 10 µg/mL in data set [12] amounted to 100%; in [23], 100%; in [26], 50%; in data set [29] it was 100%. In addition, in data set [13], the viability at 5 ug/ml was determined as 0%. In data set [18], the viability at 20 ug/ml worked out at 0%. Moreover, the viability at 10 ug/ml in data set [27] is 0%.

On to `N=C(N)c1ccc(OCCCCCOc2ccc(C(=N)N)cc2)cc1` [PENTAMIDINE], for which the inhibition at 10 µg/mL in data set [12], in data set [23], in data set [26] and in [29] was 100% throughout.
